Results from different studies.
Compare with care: the assays were run in different laboratories.
Organism: Plasmodium falciparum
Effect on: parasite growth
Method: SYBR Green

SMILES | system | conditions | endpoint | value
O=C1c2[nH]cc3c2C(=NCC3)c2c(-c3ccc(O)cc3)c[nH]c21 | DD2 | blood stage | IC50 | 4770 nM
O=C(/C=C/c1cn(Cc2cn(-c3ccnc4cc(Cl)ccc34)nn2)c2ccccc12)c1ccccc1[N+](=O)[O-] | 3D7 | 10 µM, blood stage | inhibition | 26.1%
COC1=CC2=[N+](C)CCc3c[nH]c(c32)C1=O | W2 | blood stage | IC50 | 1520 nM
COCC(=O)N1CCC[C@@H](C(=O)NCc2nc(-c3ccccc3)cs2)C1 | DD2 | 72 h, blood stage | EC50 | 7000 nM
COc1ccccc1C(=O)/C=C/c1cn(Cc2cn(-c3ccnc4cc(Cl)ccc34)nn2)c2ccccc12 | 3D7 | 5 µM, blood stage | inhibition | 56.8%
COC(CNC1=CC2=NCCc3c[nH]c(c32)C1=O)c1c[nH]c2ccccc12 (centres unmarked) | DD2 | blood stage | IC50 | 654 nM
O=C(/C=C/c1cn(Cc2cn(-c3ccnc4cc(Cl)ccc34)nn2)c2ccccc12)c1ccccc1Cl | 3D7 | 5 µM, blood stage | inhibition | 42.4%
CCN(CC)CCCC(C)Nc1ccnc2cc(Cl)ccc12 (centres unmarked) | 3D7 | 96 h, blood stage | IC50 | 4.8 nM
O=C(/C=C/c1cn(Cc2cn(-c3ccnc4cc(Cl)ccc34)nn2)c2ccccc12)c1cccc([N+](=O)[O-])c1 | 3D7 | 5 µM, blood stage | inhibition | 4.82%
O=C1C(O)=C([C@H]2CC[C@H](c3ccc(Cl)cc3)CC2)C(=O)c2ccccc21 | – | 72 h | EC50 | 0.86 nM
NC1=CC2=NCCc3c[nH]c(c32)C1=O | DD2 | blood stage | IC50 | 478 nM
COCC(=O)N1CCC[C@H](C(=O)NCc2nc(-c3ccc(C)cc3)cs2)C1 | DD2 | 72 h, blood stage | EC50 | 15 nM
O=C1C(NCCc2c[nH]c3ccccc23)=CC2=NCCc3c[nH]c1c32 | W2 | blood stage | IC50 | 716 nM
O=C(/C=C/c1cn(Cc2cn(-c3ccnc4cc(Cl)ccc34)nn2)c2ccccc12)c1ccc(Br)cc1 | 3D7 | 5 µM, blood stage | inhibition | 12.9%
Cn1cc2c3c1C(=O)C(NCCc1ccc(O)cc1)=CC3=NCC2 | W2 | blood stage | IC50 | 5010 nM
O=C(/C=C/c1cn(Cc2cn(-c3ccnc4cc(Cl)ccc34)nn2)c2ccccc12)c1ccccc1Br | 3D7 | 5 µM, blood stage | inhibition | -1.58%
CCOCC(=O)N1CCC[C@H](C(=O)NCc2nc(-c3ccc(C)nc3)cs2)C1 | DD2 | 72 h, blood stage | EC50 | 5 nM
CCOC(=O)C1=C(C)NC2=C(C(=O)OC(c3ccc(OC)c(OC)c3)C2)C1c1ccccc1C (mixture of isomers) | 3D7 | blood stage | EC50 | 40 to 190 nM
CCOCC(=O)N1CCC[C@H](C(=O)NCc2nc(-c3ccc(C#N)cc3)cs2)C1 | DD2 | 72 h, blood stage | EC50 | 5.8 nM
CCN(CC)CCCC(C)Nc1ccnc2cc(Cl)ccc12 (centres unmarked) | D6 | 72 h, blood stage | IC50 | 6.57 nM
